MPTP block = mitochondrial permeability transition pore inhibitors, primary screen, biochemical, isolated mouse mitochondria, absorbance. AID 602449, 2012. inhibition, % at 10 µM. 1.4% of 360,000 active. Ca2+ swelling absorbance, 30 min;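 active = inhibition of 50% or more, scaled per plate between neutral and stimulator controls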;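 also: 0% = DMSO wells given calcium and 100% = 1 mM EGTA wells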
iPSC survival up = enhancers of single-cell hiPSC survival, primary screen, ATPlite luminescence. 100% = ROCK inhibitor wells, 0% = DMSO. survival enhancement, % at 20 µM. 0.044% of 360,000 active; in the data active = survival enhancement above about 18%;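 also: cells exposed to compounds for 16 hours before the ATP read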
Exocytosis inh = LAMP-1 surface exposure blockers, TALL-104 cells – cell-based, flow cytometry, MLPCN library, primary screen. inhibition, % at 10 µM. TALL-104 LAMP-1 surface exposure; cells stimulated with thapsigargin and PMA. 0.66% of 360,000 active. AID 651702, 2012;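 active = inhibition above about 55%, limit read from the data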
beta cell repl = inducers of MIN6 beta-cell proliferation, primary screen, ATP luminescence, uHTS; MIN6 cells proliferation, ATPlite luminescence, 48 h; cells starved in 0.2% serum; 100% = growth in 10% serum; proliferation, % at 10 µM; 0.29% of 330,000 active; AID 2380, 2010;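 active = compounds whose signal lies at least 3.5 SD above the mean of all wells on their plate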;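 also: 0% = DMSO-treated cells in low-serum medium and 100% = 10% serum control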
Apaf1 inhib = inhibitors of human Apaf-1 apoptosome, primary screen, biochemical, DEVD-Rh110 fluorescence, uHTS | AID 489030, 2010 | reconstituted apoptosome caspase-3 activity | 0.71% of 330,000 active | inhibition, % at 20 µM; active = inhibition of at least 40% at 20 µM;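 also: plate controls were DMSO wells for no effect and DEVD-CHO caspase inhibitor wells for full effect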
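System – cell-free apoptosome with Apaf-1, procaspase-3 and caspase-9 · Buffer or medium – pH 7.5 Hepes buffer with CHAPS, BSA, DTT · Also added – cytochrome c with DEVD-Rh110 · Times – 30 min compound preincubation, 50 min activation, room temperature · Technique – Rh110 fluorescence intensity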
UBC13 inh = UBC13 polyubiquitin chain formation inhibitors, primary screen, biochemical, TR-FRET, uHTS; inhibition, % at 20 µM; 0.47% of 330,000 active; AID 485273, 2010; in the data active = inhibition above about 45%, passing the limit was not always enough
Target sequence (P61088 whole entry, looked up): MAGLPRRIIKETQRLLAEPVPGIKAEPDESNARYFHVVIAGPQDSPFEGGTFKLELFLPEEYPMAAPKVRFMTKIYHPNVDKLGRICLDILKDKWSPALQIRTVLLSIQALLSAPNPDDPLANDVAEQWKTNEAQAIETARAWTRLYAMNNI
Apaf-1 inh conf = Apaf-1 inhibitors, single-dose retest, confirmation, biochemical, fluorescence, DEVD-Rh110, 20 µM | inhibition, % at 20 µM | 25% of 1,800 active | shares compounds with Apaf1 inhib | reconstituted apoptosome, caspase-3 DEVD-Rh110 fluorescence;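 active = mean inhibition of at least 40% at 20 µM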;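 also: plate controls were DMSO wells for no effect and DEVD-CHO caspase inhibitor control wells for full effect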
Rh110 interf inh = Rh110 fluorescence interference by putative Apaf-1 inhibitors, confirmation, artefact control for Apaf-1 inhibitor project, biochemical, 20 µM. shares compounds with Apaf1 inhib. quenched caspase reaction. activation (fluorescence interference), % at 20 µM. 1,800 tested, under 10 active. AID 504615, 2011;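 active = signal rise of 40% or more at 20 µM, treated as a fluorescence artifact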
Apaf1 inh interf = fluorescence interference of Apaf-1 inhibitor hits, dose response, artefact control for Apaf-1 inhibitor project; shares compounds with Apaf1 inhib; fluorescence interference counterscreen, Apaf-1 assay format; IC50, µM; 460 tested, under 10 active; AID 588538, 2011; call rule not given here
* = called active by the depositor; ? = inconclusive; · = no result shown. Only some compounds are listed: those with a hit (about 3% of all), similar ones and a draw of the others.

SMILES | MPTP block | iPSC survival up | Exocytosis inh | beta cell repl | Apaf1 inhib | UBC13 inh | Apaf-1 inh conf | Rh110 interf inh | others
O=C1c2cc(F)ccc2-n2c1nc1ccccc1c2=O | 1 | 0 | 4 | -6 | 63* | -63 | 52* | -1 | Apaf1 inh interf=>100
O=C(OCC(=O)N1CCN(S(=O)(=O)c2ccc(Cl)cc2)CC1)c1ccc([N+](=O)[O-])o1 | 0 | -1 | 2 | 0 | 69* | -9 | 14 | 3
CCc1cc2cccc(C)c2nc1SCC(=O)NC1CCCC1 | 0 | -1 | 25 | 0 | 13 | 21 | · | ·
COc1ccc(C2(c3ccc(OC)cc3)NC(=O)N(CC(=O)Nc3ccc(N4CCOCC4)cc3)C2=O)cc1 | 0 | 2 | -20 | -3 | 41* | -6 | 28 | 2
Fc1ccc(N2CCN(c3nc(CN4CCOCC4)nc4scc(-c5ccccc5)c34)CC2)cc1 | 4 | 2 | -3 | -6 | 41* | -1 | 17 | 4
CN1CCCC1CCNc1ccc2sc3ccccc3c(=O)c2c1 (configuration not stated) | -1 | -5 | 0 | -8 | 44* | 10 | 20 | 6
CC(=O)N(C)C1=C(O)c2ccccc2C(=O)C1=O | 1 | -4 | -7 | -4 | 40* | -34 | 17 | 14
O=C1C(Cl)=C(NCCN2CCCCC2)C(=O)c2ccccc21 | 3 | 5 | 56* | -6 | 68* | -319 | 79* | 21 | Apaf1 inh interf=>100
O=C(CN1C(=O)CCSc2ccc(S(=O)(=O)N3CCOCC3)cc21)Nc1cccc(F)c1 | 0 | -1 | -2 | -1 | -1 | 4 | · | ·
NC(=O)c1nsc(C(=O)N(c2cccc(F)c2)C(C(=O)NCC2CCCO2)c2ccc3ncccc3c2)c1N (configuration not stated) | -1 | 0 | 0 | 7 | 2 | 33 | · | ·
Cc1cc2cc(CNS(=O)(=O)c3ccccc3)ccc2n1C | 0 | 0 | 5 | -4 | 61* | 4 | 12 | 5
CC(C)C[C@H]1CNC(=S)N1C[C@H]1CCCN1C[C@H](Cc1ccccc1)N1C[C@H](Cc2ccc(O)cc2)N(CCc2ccccc2)C1=S | 2 | -3 | 18 | · | · | · | · | ·
COc1ccc(CC(=O)OCC(=O)c2ccc(S(=O)(=O)N3CCCCC3)cc2)cc1 | 1 | 0 | -6 | -3 | 6 | 2 | · | ·
O=S(=O)(c1ccccc1)N1CCCCC1CCc1ccccc1 (configuration not stated) | 0 | -3 | -4 | · | · | · | · | ·
Cc1cccc(NS(=O)(=O)c2cccc(C(=O)N3CCN(C/C=C/c4ccccc4)CC3)c2)c1 | -1 | 0 | 3 | -4 | 6 | 12 | · | ·
CC(C)N(Cc1cc2ccccc2[nH]c1=O)C(=O)C1CCCCC1 | 2 | -4 | 10 | -1 | 57* | 2 | 65* | 6 | Apaf1 inh interf=>100
CC(=O)NC1=C(NC2CCS(=O)(=O)C2)C(=O)c2ccccc2C1=O (configuration not stated) | 2 | 0 | 4 | -3 | 41* | -44 | 21 | -6
CC1(c2ccccc2)CC(C)(C)N2C(=O)C3(C(C#N)=C(N)Oc4cc(O)ccc43)c3cccc1c32 (configuration not stated) | -1 | 4 | 8 | -6 | 25 | -6 | · | ·
CCN1CCN(c2ccc(NC(=O)c3cc4ccccc4cc3OC)cc2C)CC1 | 0 | -5 | -1 | -8 | 51* | 38 | 17 | 10
Cc1ncsc1C(=O)Nc1cccc(C(F)(F)F)c1 | 1 | 0 | 0 | -2 | 7 | 2 | · | ·
COc1ccc(Cn2cc(C(=O)c3ccccc3)c(=O)c3cc(OC)ccc32)cc1 | -1 | -1 | -1 | -1 | -4 | 13 | · | ·
Brc1ccc2ncnc(NCc3ccco3)c2c1 | 43 | -1 | -2 | -2 | 11 | ? | · | ·
CCN1C(=O)[C@H]2[C@H]3CN=C(SCC4CC4)N3[C@@](CC)(C(=O)OC)[C@H]2C1=O | 2 | 3 | -3 | · | 19 | · | · | ·
CCCCc1ccc(-c2csc(/C(C#N)=C\c3ccc(C)o3)n2)cc1 | 14 | 0 | -6 | -4 | 2 | -2 | · | ·
Nc1ccc2nn(-c3cccc4ccccc34)nc2c1 | -2 | -1 | -2 | -5 | 96* | -18 | 75* | 12 | Apaf1 inh interf=>100
SMILES | MPTP block | iPSC survival up | Exocytosis inh | beta cell repl | Apaf1 inhib | UBC13 inh | Apaf-1 inh conf | Rh110 interf inh | others
COc1ccc(CCN(C)C(=O)C2CC(=O)N(Cc3ccc(C)cc3)C2)cc1OC (configuration not stated) | 0 | 0 | 2 | 2 | 56* | 18 | 33 | 5
Oc1cccc(/C=N/Nc2cc(N3CCCC3)nc(N3CCCC3)n2)c1 | 10 | 0 | 51 | -4 | 97* | 6 | 99* | 11 | Apaf1 inh interf=>100
CCn1c(=O)c2cc(C(=O)N(C)c3cc(C)ccc3OC)sc2c2ccccc21 | 3 | -1 | 1 | -3 | 53* | -1 | 26 | 7
CC(=O)C1=CCC(c2ccco2)N(S(=O)(=O)c2ccc(C)cc2)C1 (configuration not stated) | -3 | -1 | -1 | · | · | · | · | ·
CCOC(=O)c1c(Cc2cccc(Cl)c2)c[nH]c1C | 5 | -1 | 0 | 1 | 7 | 5 | · | ·
O=C1C(NS(=O)(=O)c2cccs2)=C(N2CCN(c3ccccc3)CC2)C(=O)c2ccccc21 | -5 | -5 | 10 | -6 | 41* | -53 | 25 | 5
CCOc1cc(/C=C/c2nc3cc(C)c(C)cc3s2)ccc1OCC(=O)N1CCOCC1 | 7 | -3 | 2 | 0 | 45* | 16 | 17 | -15
O=C(NC1(O)C(=O)c2ccccc2C1=O)c1c(Cl)cccc1Cl | 1 | 0 | 2 | -2 | 96* | -22 | 97* | 4 | Apaf1 inh interf=>100
CC1(C)Cc2c(cnn2-c2cccc(F)c2)C(NC(=O)CCc2cnccn2)C1 (configuration not stated) | 1 | 1 | -4 | -5 | -16 | -8 | · | ·
Oc1ccc2sc(-c3ccccc3O)c(-c3ccc(OCCN4CCCCC4)cc3)c2c1 | 1 | -1 | 36 | · | · | · | · | ·
CC(C)(C)NC(=O)C(C1CC1)n1c(-c2ccccc2)nc2ccccc21 (configuration not stated) | 0 | · | 7 | · | · | · | · | ·
C/C(=C\C(=S)Nc1ccccc1)Nc1ccc2ccccc2c1 | 5 | 0 | 1 | -5 | 41* | 2 | 15 | 4
O=C(/C=C/c1ccc(-c2ccccc2[N+](=O)[O-])o1)c1ccco1 | 5 | -3 | 46 | -6 | 43* | -32 | 19 | -2

Screening data (PubChem)
